Legend:
Rattus norvegicus [1] = test: Percentage peak pressor response in rat after peroral administration at a dose of 0.3 mg/kg of the compound.; assay type: functional; details: route oral
How it was run: (§1)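 Conscious male Sprague-Dawley rats (300–400 g) fitted with arterial and venous catheters. Compound given orally as a suspension in 1 N NaOH–0.5% methocel (10:90). Pressor response to AII (0.1 μg/kg iv) measured before and after dosing. Peak inhibition of the AII response is expressed as a percentage at each dose.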

Rattus norvegicus [2] = test: Percentage peak pressor response in rat after intravenous administration at a dose of 0.3 mg/kg of the compound.; assay type: functional
How it was run: (§2)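 Male Sprague-Dawley rats (300–400 g), conscious, with arterial (blood pressure) and venous (dosing) catheters. Pressor responses to AII 0.1 μg/kg iv recorded before and after iv compound. Vehicle: saturated NaHCO3 15%, saline 35%, water 50%.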

Rattus norvegicus [3] = test: Percentage peak pressor response in rat after intravenous administration at a dose of 0.1 mg/kg of the compound.; assay type: functional; how it was run: as §2
Rattus norvegicus [4] = test: Percentage peak pressor response in rat after peroral administration at a dose of 0.1 mg/kg of the compound.; assay type: functional; details: route oral; how it was run: as §1
Rattus norvegicus [5] = test: Percentage peak pressor response in rat after intravenous administration at a dose of 0.03 mg/kg of the compound.; assay type: functional; how it was run: as §2
Rattus norvegicus [6] = test: Percentage peak pressor response in rat after peroral administration at a dose of 0.03 mg/kg of the compound.; assay type: functional; details: route oral; how it was run: as §1
[7] = molecular target: Type-1 angiotensin II receptor (Oryctolagus cuniculus) (UniProt P34976); test: Binding affinity towards Angiotensin receptor from rabbit aorta
[8] = molecular target: Type-1 angiotensin II receptor (Rattus norvegicus) (UniProt P25095); test: The compound was tested for inhibition of angiotensin II receptor induced pressor response in rat after intravenous administration.
Type-1 angiotensin II receptor (Rattus norvegicus), sequence (P25095 whole entry, looked up): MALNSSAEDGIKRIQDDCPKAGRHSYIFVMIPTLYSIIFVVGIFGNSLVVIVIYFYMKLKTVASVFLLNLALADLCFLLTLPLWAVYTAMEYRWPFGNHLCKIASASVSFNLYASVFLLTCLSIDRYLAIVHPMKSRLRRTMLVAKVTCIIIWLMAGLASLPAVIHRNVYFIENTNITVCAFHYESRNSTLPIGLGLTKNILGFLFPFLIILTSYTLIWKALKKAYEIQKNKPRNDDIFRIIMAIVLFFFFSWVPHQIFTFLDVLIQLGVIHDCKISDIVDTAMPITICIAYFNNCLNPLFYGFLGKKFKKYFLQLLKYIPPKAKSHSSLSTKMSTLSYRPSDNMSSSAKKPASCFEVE

Type-1 angiotensin II receptor (Oryctolagus cuniculus), sequence (P34976 whole entry, looked up): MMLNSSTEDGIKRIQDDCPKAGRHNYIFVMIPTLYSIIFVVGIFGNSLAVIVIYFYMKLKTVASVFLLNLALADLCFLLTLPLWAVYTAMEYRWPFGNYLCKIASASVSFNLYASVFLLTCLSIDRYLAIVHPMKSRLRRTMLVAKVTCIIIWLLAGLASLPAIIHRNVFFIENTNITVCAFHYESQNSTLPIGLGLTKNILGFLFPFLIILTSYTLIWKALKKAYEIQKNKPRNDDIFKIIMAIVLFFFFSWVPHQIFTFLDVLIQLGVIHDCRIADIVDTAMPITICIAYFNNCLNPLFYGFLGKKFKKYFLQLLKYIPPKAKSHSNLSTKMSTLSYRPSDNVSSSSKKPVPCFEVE

SMILES	IC50 [7] [nM]	ED50 [8] [mg/kg]	further results
CCc1nc2c(C)cc(C)nc2n1Cc1ccc(-c2ccccc2-c2nn[nH]n2)cc1 [L-158809]			Peak inhibition (Rattus norvegicus [1]): 92%; Peak inhibition (Rattus norvegicus [2]): 99%; Peak inhibition (Rattus norvegicus [3]): 85%; Peak inhibition (Rattus norvegicus [4]): 75%; Peak inhibition (Rattus norvegicus [5]): 36%; Peak inhibition (Rattus norvegicus [6]): 52%
CCCc1nc2c(C)ccnc2n1Cc1ccc(-c2ccccc2-c2nn[nH]n2)cc1	1		
CCCc1nc2cccnc2n1Cc1ccc(-c2ccccc2-c2nn[nH]n2)cc1	8		
CCCc1nc2c(C)cc(C)nc2n1Cc1ccc(-c2ccccc2-c2nn[nH]n2)cc1	0.3	0.087	
CCCc1nc2ccc(C)nc2n1Cc1ccc(-c2ccccc2-c2nn[nH]n2)cc1	2	1	
CCCCc1nc2c(C)cc(C)nc2n1Cc1ccc(-c2ccccc2-c2nn[nH]n2)cc1	0.5	0.45	
CCCCC1=NC(Cl)C(C(=O)O)N1Cc1ccc(-c2ccccc2-c2nn[nH]n2)cc1 (stereo not given)	6		
